Laboratory results from ChEMBL document CHEMBL4000256, “Light-Regulated NO Release as a Novel Strategy To Overcome Doxorubicin Multidrug Resistance” (ACS Med Chem Lett, 2017).
Calls of active or inactive are those of the source. The rule behind the calls is not given here.

Tests used:
Fibroblast [1] = assay: Dark toxicity against human fibroblasts at 5 uM measured after 20 mins by spectrophotometric method; type: cell-based
Method in brief: (§1)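 Human fibroblasts or rat H9c2 cardiomyocytes kept 20 min at room temperature in PBS, either in the dark or irradiated at λexc 400 nm, 7 mW/cm2, with or without 5 μM test agent. Cytotoxicity measured in triplicate; means ± SD, n = 3.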

M14 [2] = assay: Cytotoxicity against 7 mW/cm'2 irradiated human M14 cells assessed as increase in LDH release at 5 uM measured after 20 mins by spectrophotometric method; type: functional, cell-based
Method in brief: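 Cells (M14 melanoma, human fibroblasts or rat H9c2 cardiomyocytes) kept 20 min at room temperature in PBS under 400 nm light (7 mW/cm2), alone or with 5 μM compound, given alone or with equimolar 5 μM doxorubicin. Damage read as extracellular LDH release. Triplicate measurements, n = 3.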

M14 [3] = assay: Dark toxicity in human M14 cells assessed as increase in nitrite levels at 5 uM measured after 20 mins by Griess reagent based spectrophotometric method; type: cell-based; details: m14, 20 min
H9c2 [4] = assay: Dark toxicity against rat H9c2 cells at 5 uM measured after 20 mins by spectrophotometric method; type: cell-based; details: h9c2, 20 min; method in brief: as §1
Bos taurus = species on record: Bos taurus; assay: Binding affinity to calf thymus duplex DNA by fluorescence spectroscopic method
Fibroblast [5] = assay: Cytotoxicity against 7 mW/cm'2 irradiated human fibroblasts at 5 uM measured after 20 mins by spectrophotometric method; type: cell-based; method in brief: as §1
H9c2 [6] = assay: Cytotoxicity against 7 mW/cm'2 irradiated rat H9c2 cells at 5 uM measured after 20 mins by spectrophotometric method; type: cell-based; details: h9c2, 20 min; method in brief: as §1
M14 [7] = assay: Dark toxicity in human M14 cells assessed as increase in LDH release at 5 uM measured after 20 mins by spectrophotometric method; type: cell-based; details: m14, 20 min
Method in brief: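 Cells (M14 melanoma, human fibroblasts or rat H9c2 cardiomyocytes) kept 20 min at room temperature in PBS in the dark, with 5 μM compound, given alone or with equimolar 5 μM doxorubicin. Cytotoxicity read as extracellular LDH release. Triplicate measurements, n = 3.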

K (Bos taurus): 630000 M⁻¹
Structure (SMILES): COc1cccc2c1C(=O)c1c(O)c3c(c(O)c1C2=O)C[C@@](O)(C(=O)CO)C[C@@H]3O[C@H]1C[C@H](N)[C@H](O)[C@H](C)O1.Cl [DOXORUBICIN HYDROCHLORIDE]
Activity (Fibroblast [1]): Toxic
Activity (M14 [2]): inactive
Activity (M14 [3]): Non-Toxic
Activity (H9c2 [4]): Toxic
Activity (Fibroblast [5]): Toxic
Activity (H9c2 [6]): Toxic
Activity (M14 [7]): Non-Toxic
